From ChEMBL document CHEMBL3286167 (J Med Chem, 2014)

Assays:
[1] = target: Neurotensin receptor type 1 (Rattus norvegicus) (UniProt P20789); test: Antagonist activity at rat NTS1 stably expressed in CHOK1 cells assessed as inhibition of NT-induced calcium release by FLIPR assay; assay type: functional, cell-based; conditions: CHO-K1
Outline: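 Rat NTS1 CHO-k1 cells, plated at 30000/well on the assay day. Cells were loaded with Calcium 5 dye (1:40 in HBSS, 20 mM HEPES, 2.5 mM probenecid, pH 7.4) for 45 min at 37 °C, then preincubated with compound for 15 min. […] Fluorescence (ex 485/em 525 nm) read for 60 s on FlexStation II; three-parameter logistic fit; at least three experiments in duplicate.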

[2] = target: T1, Neurotensin receptor type 2 (Rattus norvegicus) (UniProt Q63384); test: Agonist activity at rat NTS2 stably expressed in CHOK1 cells assessed as induction of calcium release by FLIPR assay relative to SR142948a; assay type: functional, cell-based; conditions: CHO-K1
T1 sequence (whole entry): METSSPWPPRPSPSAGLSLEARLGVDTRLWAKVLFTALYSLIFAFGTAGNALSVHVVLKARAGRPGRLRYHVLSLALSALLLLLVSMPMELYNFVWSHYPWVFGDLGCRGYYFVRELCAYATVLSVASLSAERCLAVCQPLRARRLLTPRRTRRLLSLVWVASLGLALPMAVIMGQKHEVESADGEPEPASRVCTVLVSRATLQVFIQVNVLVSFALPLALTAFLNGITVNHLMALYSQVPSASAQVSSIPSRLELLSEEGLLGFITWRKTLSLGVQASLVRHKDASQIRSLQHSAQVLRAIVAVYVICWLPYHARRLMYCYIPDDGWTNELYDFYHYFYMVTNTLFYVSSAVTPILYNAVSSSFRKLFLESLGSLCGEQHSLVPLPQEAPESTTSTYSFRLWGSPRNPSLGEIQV
Outline: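 Rat NTS2 expressed in CHO-k1 cells, plated at 25000/well the day before the assay. Cells were loaded with Calcium 5 dye (1:20 in HBSS, 20 mM HEPES, 2.5 mM probenecid, pH 7.4) for 45 min at 37 °C, then pretreated with 10% DMSO added 1:10. Full-log compound dilutions were read on FLIPR Tetra every second for 100 s. Emax is expressed as % of the full-agonist standard; EC50 from a three-parameter logistic fit; at least three experiments in duplicate.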

[3] = target: Neurotensin receptor type 1 (Rattus norvegicus, UniProt P20789); test: Agonist activity at rat NTS1 stably expressed in CHOK1 cells assessed as induction of calcium release by FLIPR assay; assay type: functional, cell-based; conditions: cho-k1
Neurotensin receptor type 1, sequence (P20789 whole entry): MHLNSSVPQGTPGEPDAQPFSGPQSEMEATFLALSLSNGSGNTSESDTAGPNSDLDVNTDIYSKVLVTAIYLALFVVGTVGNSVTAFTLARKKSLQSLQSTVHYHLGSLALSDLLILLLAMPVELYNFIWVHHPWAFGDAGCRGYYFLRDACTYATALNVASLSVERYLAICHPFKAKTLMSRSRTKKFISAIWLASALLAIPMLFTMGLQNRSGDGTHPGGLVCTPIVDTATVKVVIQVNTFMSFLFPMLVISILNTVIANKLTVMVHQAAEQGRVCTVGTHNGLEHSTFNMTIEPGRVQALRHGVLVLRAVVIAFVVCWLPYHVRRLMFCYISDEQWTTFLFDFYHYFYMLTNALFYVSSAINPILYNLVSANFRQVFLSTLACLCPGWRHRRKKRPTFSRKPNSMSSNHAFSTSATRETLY

[4] = target: T2, Neurotensin receptor type 2 (Rattus norvegicus, UniProt Q63384); test: Agonist activity at rat NTS2 stably expressed in CHOK1 cells assessed as induction of calcium release by FLIPR assay; assay type: functional, cell-based, CHO-K1
T2 sequence (Q63384 whole entry): T1 sequence (whole entry)

[5] = target: T2, Neurotensin receptor type 2; test: Displacement of [125I]NT at rat NTS2 overexpressed in CHOK1 cells after 30 mins by gamma counting; assay type: cell-based, CHO-K1

Neurotensin receptor type 1 (Rattus norvegicus), sequence (P20789 whole entry): as above

SMILES	Ke [1] [nM]	Emax [2] [%]	further results
COc1ccc(OC)c(-c2cc(C(=O)N[C@H](C(=O)O)C3CCCCC3)nn2-c2ccnc3cc(Cl)ccc23)c1	1280	19	
COc1cccc(OC)c1-c1cc(C(=O)NC2(C(=O)O)CCCCCC2)nn1-c1ccnc2cc(Cl)ccc12	42	89	
COc1ccc(-c2cc(C(=O)N[C@H](C(=O)O)C3CCCCC3)nn2-c2ccnc3cc(Cl)ccc23)c(OC)c1		12	
COc1ccccc1-c1cc(C(=O)N[C@H](C(=O)O)C2CCCCC2)nn1-c1ccnc2cc(Cl)ccc12	1680	25	
COc1cccc(OC)c1-c1cc(C(=O)NC2(C(=O)O)CCCC2)nn1-c1ccnc2cc(Cl)ccc12	222	76	
COc1cccc(OC)c1-c1cc(C(=O)N[C@H](C(=O)O)C2CCCCC2)nn1-c1ccnc2cc(Cl)ccc12	23	86	
COc1ccccc1-c1cc(C(=O)NC2(C(=O)O)CCCCC2)nn1-c1ccnc2cc(Cl)ccc12	4550	35	
C[C@@H]1CN([C@H]2CC[C@](C#N)(c3ccc(F)cc3)CC2)CC[C@]1(C(=O)O)c1ccccc1 [LEVOCABASTINE]		16	EC50 [3]: Not Active
COc1ccccc1-c1cc(C(=O)N[C@H](C(=O)O)C2CCCCC2)nn1-c1cccc2ccccc12	1400	18	
COc1cccc(OC)c1-c1cc(C(=O)NC2(C(=O)O)C3CC4CC(C3)CC2C4)nn1-c1ccc(C(=O)N(C)CCCN(C)C)cc1C(C)C (configuration not stated)		100	EC50 ([4]; read-out: EC50): 20 nM; Ki [5]: 6 nM
COc1cccc(OC)c1-c1cc(C(=O)NC2(C(=O)O)C3CC4CC(C3)CC2C4)nn1-c1ccc(F)cc1 (configuration not stated)	191	34	
COc1cccc(OC)c1-c1cc(C(=O)N[C@H](C(=O)O)C2CCCCC2)nn1-c1ccc(F)cc1	3340	22	
COc1cccc(OC)c1-c1cc(C(=O)NC2(C(=O)O)CCCCC2)nn1-c1ccnc2cc(Cl)ccc12	157	78	
COc1cccc(OC)c1-c1cc(C(=O)NC2(C(=O)O)CCCCC2)nn1-c1cccc2ccccc12	230	35	
COc1cccc(OC)c1-c1cc(C(=O)NC2(C(=O)O)CCCCC2)nn1-c1ccc(F)cc1		15	
O=C(N[C@H](C(=O)O)C1CCCCC1)c1cc(-c2c(F)cccc2F)n(-c2ccnc3cc(Cl)ccc23)n1		15	
COc1cccc(OC)c1-c1cc(C(=O)NC2C3CC4CC(C3)CC2C4)nn1-c1ccnc2cc(Cl)ccc12 (configuration not stated)			EC50 ([4]; cho-k1): Not Active
COc1cccc(OC)c1-c1cc(C(=O)N[C@H](C(=O)O)C2CCCCC2)nn1-c1cccc2ccccc12	58	45	
COc1ccccc1-c1cc(C(=O)NC2(C(=O)O)CCCCC2)nn1-c1cccc2ccccc12	7380	18	
COc1cccc(OC)c1-c1cc(C(=O)NC2(C(=O)O)C3CC4CC(C3)CC2C4)nn1-c1ccnc2cc(Cl)ccc12 (configuration not stated) [REMINERTANT]		100	EC50 ([4]; read-out: EC50): 120 nM; Ki [5]: 62 nM
CCc1c(C(=O)N[C@H](C(=O)O)C2CCCCC2)nn(-c2ccnc3cc(Cl)ccc23)c1-c1c(OC)cccc1OC		15	EC50 ([4]; read-out: EC50): 94 nM; Ki [5]: 1180 nM
CC[C@H](C)[C@H](NC(=O)[C@H](Cc1ccc(O)cc1)NC(=O)[C@@H]1CCCN1C(=O)[C@H](CCCN=C(N)N)NC(=O)[C@@H](N)CCCN=C(N)N)C(=O)N[C@@H](CC(C)C)C(=O)O			EC50 ([4]; cho-k1): Not Active
